# From PubChem BioAssay
# NR2E3 ag-1 – NR2E3 (human) agonism | Q9Y5X4 | GST-NR2E3/biotin-RetCOR TR-FRET, 1536-well | inhibition of corepressor binding, % at 4.78 µM | actives 0.12% (n = 320,000) | AID 2300;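 active = percent inhibition above the cutoff of mean plus 3 SD of all tested compounds, set per screening campaign, cut at about 20% in these data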
#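 system = GST-tagged NR2E3 plus biotinylated RetCOR corepressor | input = 1.35 nM GST-NR2E3 | also added = 7 nM biotin-RetCOR | schedule = 5 h incubation at 4 °C | measured by = TR-FRET with europium anti-GST and streptavidin-D2, 340 nm excitation | read-out = percent loss of FRET ratio relative to control wells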
# NR1D1 modulator – Rev-erb alpha (human) modulation; P20393; Rev-erbα–FITC-DNA binding, fluorescence polarization, 90 min; activity, % at 10 µM; actives 0.79% (n = 370,000);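 active = activity above about 14%, limit read from the data; passing the limit was not always enough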
# Target sequence (P20393 whole entry, looked up): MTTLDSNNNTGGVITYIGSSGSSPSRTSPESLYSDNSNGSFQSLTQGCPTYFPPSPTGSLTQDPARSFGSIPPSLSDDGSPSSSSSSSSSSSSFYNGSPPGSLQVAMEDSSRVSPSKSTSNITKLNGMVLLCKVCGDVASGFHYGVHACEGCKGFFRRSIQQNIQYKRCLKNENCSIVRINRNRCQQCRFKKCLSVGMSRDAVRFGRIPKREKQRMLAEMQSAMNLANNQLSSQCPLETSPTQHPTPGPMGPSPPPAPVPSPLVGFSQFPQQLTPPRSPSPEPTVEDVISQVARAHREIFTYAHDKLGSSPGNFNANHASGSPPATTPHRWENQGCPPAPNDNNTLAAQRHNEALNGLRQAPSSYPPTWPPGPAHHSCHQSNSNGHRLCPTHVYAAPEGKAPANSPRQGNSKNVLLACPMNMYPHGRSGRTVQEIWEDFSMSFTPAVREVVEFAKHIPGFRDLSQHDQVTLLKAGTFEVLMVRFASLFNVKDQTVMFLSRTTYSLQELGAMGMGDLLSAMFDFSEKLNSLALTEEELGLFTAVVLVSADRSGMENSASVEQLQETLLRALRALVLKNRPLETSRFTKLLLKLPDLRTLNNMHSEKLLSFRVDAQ
# PG9 binder – small molecules binding HIV-1 gp120 antibody PG9; TR-FRET gp120-PG9 antibody binding; inhibition, % at 6.7 µM; actives 0.43% (n = 360,000); in the data active = inhibition above about 8.5%
# NR2E3 ag-2 – agonists of human NR2E3 nuclear receptor; Q9Y5X4; CHO-S Gal4-NCOR/VP16-NR2E3 two-hybrid, luciferase; inhibition of corepressor binding, % at 3.98 µM; actives 0.35% (n = 360,000);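 active = inhibition above the mean of all tested compounds plus 3 SD, cut at about 70% in these data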;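 note: higher means lower luciferase signal from less NR2E3 corepressor binding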
# A number is an active result; - = inactive; . = no result given. The list is not random: actives were taken first. Their share in the collection is about 1.5%.
SMILES,NR2E3 ag-1,NR1D1 modulator,PG9 binder,NR2E3 ag-2
COc1ccc(COC[C@H](C)N2C[C@@H](C)[C@H](CN(C)S(=O)(=O)c3ccc(F)cc3)OCCCC[C@H](C)Oc3ccc(NC(=O)Nc4ccccc4)cc3C2=O)cc1,.,-,.,.
O=C1C(Nc2ccccc2)=C/C(=N/S(=O)(=O)c2cccs2)c2ccccc21,-,.,.,102
CCCCCc1ccc(S(=O)(=O)NCCc2ccncc2)cc1,-,-,-,88
COC(=O)C1CN(C2CC2)CCS(=O)(=O)N1Cc1cn(Cc2ccc(Cl)cc2)nn1 (stereo not given),.,-,.,.
COc1ccccc1C(=O)NNC(=O)c1cccc(Br)c1,-,-,-,-
COC(=O)Nc1nc(C)c(C(=O)c2ccccc2)s1,-,-,-,-
Cc1nnc(SCC(=O)NC2CCCC2)n1-c1ccccc1,-,-,-,-
C#CC(c1ccccc1)(c1ccccc1)n1ccnc1,.,-,-,-
O=C(Nc1ccc(Br)cn1)c1ccc2ccccc2c1,-,-,-,-
C(=C\c1ccccc1)/CN1CCN(c2ncnc3c2oc2ccccc23)CC1,-,-,-,98
CC1(C)C(/C=C/C=C/C=C/C=C2\N(CCCCS(=O)(=O)O)c3ccc4ccccc4c3C2(C)C)=[N+](CCCCS(=O)(=O)[O-])c2ccc3ccccc3c21,27,.,.,-
CC(C)(C)c1ccc(CNc2nc(-c3ccccn3)nnc2-c2ccccc2)cc1,.,-,.,.
CC(C)(C)c1ccc(-n2ncc3c2CCCC3NC(=O)CCn2cncn2)cc1 (stereo not given),-,-,-,-
CSc1nc(C)c2c(n1)N(c1ccc(F)cc1)CC2,-,-,10,-
Cc1ccc(S(=O)(=O)/N=C2/C=C(Sc3ncn[nH]3)C(=O)c3ccccc32)cc1,-,.,.,106
N#C/C(=C\c1ccc(-c2ccccc2C(=O)O)o1)c1nc2ccccc2[nH]1,-,-,-,-
COc1ccc(S[C@]2(C(=O)NC3CC3)CC(=O)N[C@@H]2c2ccc(OC)cc2)cc1,.,-,.,.
CCOC(=O)/C(=N\Nc1ccc(Br)cc1)N1CC(C)OC(C)C1 (stereo not given),-,.,.,77
Cc1nc(N)cc(C[n+]2csc(CCO)c2C)n1,.,-,.,.
O=S(=O)(c1ccc2c(c1)OCCO2)N1CCN(c2ncnc3sccc23)CC1,-,-,-,87
COC(=O)[C@@]1(C(C)C)N=C(c2cc(OC)c(OC)c(OC)c2)[C@]2(O1)C(=O)N(Cc1cn(-c3ccccc3)nn1)c1cccc(Cl)c12,.,-,.,.
N#Cc1c(-c2ccc(Cl)cc2)n(O)c2ccccc12,.,.,.,98
Cc1c2ccccc2cc[n+]1CCCS(=O)(=O)[O-],-,-,-,-
CC(C)(C)c1ccc(/C=C(\c2nc3ccccc3[nH]2)S(=O)(=O)c2ccccc2)cc1,-,.,.,81
CCN(c1ccccc1)S(=O)(=O)c1ccc(C(=O)Nc2nnc(COC)o2)cc1,-,-,-,-
SMILES,NR2E3 ag-1,NR1D1 modulator,PG9 binder,NR2E3 ag-2
O=C(NCc1ccco1)c1ccccc1NS(=O)(=O)c1ccc(Cl)s1,-,-,-,-
COC(=O)CN1CCN(C(=O)c2nocc2C)CC1,.,-,.,.
COc1cc(OC)cc(-c2cc3nc(C)c(CCC(=O)NC(C)CCc4ccco4)c(C)n3n2)c1 (stereo not given),-,-,-,-
CN1CCN(c2ccc(-c3ccc4ccccc4n3)cc2)CC1,.,-,-,87
CCN1CCN(CCCNc2ncnc3nc[nH]c23)CC1,-,-,14,-
O=c1/c(=C/c2ccc(O)cc2)sc2n1CCCN=2,-,-,-,-
CC(C)CN1C(=O)C[C@@]2(C(=O)N(C)c3ccc(NS(=O)(=O)C4CC4)cc32)C1c1ccccc1 (stereo not given in full),.,-,.,.
Cc1csc(SCC(=O)Nc2nc3ccccc3s2)n1,-,-,-,-
COC(=O)c1c(C(=O)OC)c2ccccn2c1C(=O)c1ccccc1,-,-,-,-
Cc1ccc(NC2=C/C(=N/S(=O)(=O)c3cccs3)c3ccccc3C2=O)cc1,-,-,-,-
CC(=O)c1ccc(NC(=O)Nc2ccc(NS(=O)(=O)c3ccc(C)cc3)cc2)cc1,-,-,-,-
S=c1nc(-c2ccccc2)[nH]c2ccccc12,-,-,-,-
Cc1cc(C)cc(-n2c(C)cc(C=C(C#N)C#N)c2C)c1,-,-,28,-
